Experimental data of several laboratories.
PLA2G5: Phospholipase A2 group V (PLA2G5, Homo sapiens, UniProt P39877)
NTRK3: NT-3 growth factor receptor (NTRK3, Homo sapiens, UniProt Q16288)
MDH2: Malate dehydrogenase, mitochondrial (MDH2, Sus scrofa, UniProt P00346)
CXCR4: C-X-C chemokine receptor type 4 (CXCR4, Homo sapiens, UniProt P61073)
CDK9 with cyclin T1: Cyclin-dependent kinase 9, with cyclin T1 (CDK9, Homo sapiens, UniProt P50750)
MERTK: Tyrosine-protein kinase Mer (MERTK, Homo sapiens, UniProt Q12866)
SRC: Proto-oncogene tyrosine-protein kinase Src (SRC, Homo sapiens, UniProt P12931)

For `CC(=O)c1cccc(N=Nc2c(C(=O)O)cc(O)c(O)c2O)c1`, the IC50 was 8.47 µM (PLA2G5; enzyme activity, inhibitor, Ellman).
For `C[C@@H](N)COc1ccc(-c2cnc3ccc(N[C@H](C)c4cccc(F)c4)nn23)cc1`, the IC50 was 0.0042 µM (NTRK3; enzyme activity, inhibitor).
For `Nn1cnnc1O`, the IC50 was greater than 100 µM (DNA dC->dU-editing enzyme APOBEC-3A (Homo sapiens, UniProt P31941); enzyme activity, inhibitor).
The IC50 of `CCOC(=O)C1CCN(C(=O)c2ccc(N(CC)Cc3cnc4nc(N)nc(N)c4n3)cc2)CC1` is reported as 8.51 µM (Cytochrome P450 2C9 (CYP2C9, Homo sapiens, UniProt P11712); enzyme activity, inhibitor, luciferase).
The IC50 of `O=S(=O)(Nc1ccc(-c2nc3cc(NS(=O)(=O)c4ccc(C(F)(F)F)cc4)ccc3o2)cc1)c1ccc(C(F)(F)F)cc1` is reported as greater than 62.5 µM (MDH2; enzyme activity, inhibitor).
For `CCS(=O)(=O)c1ncc(N(Cc2ccccc2)Cc2ccco2)c(C(=O)Nc2ccccc2F)n1`, the IC50 was 50 µM (CXCR4; β-arrestin recruitment, antagonist).
With `CN1CCN(c2ccc(Nc3ncc4cc(C#N)c(=O)n(C5CCCC5)c4n3)cc2)CC1` the IC50 was 7.41 µM (Cyclin-dependent kinase 1, with cyclin A (CDK1, Homo sapiens, UniProt P06493); enzyme activity, inhibitor).
The IC50 of `C=CC(=O)Nc1ccc(N2CCC[C@@H](Nc3ncc(Cl)c(-c4c[nH]c5ccccc45)n3)C2)cc1C` is reported as 0.165 µM (CDK9 with cyclin T1; enzyme activity, inhibitor, FRET).
For `Cc1ccc(CN(Cc2ccco2)c2cnc(S(C)(=O)=O)nc2C(=O)Nc2ccc(C)cc2)cc1`, the IC50 was 25 µM (CXCR4; β-arrestin recruitment, antagonist).
`COc1cc(/C=C/C(=O)c2ccc(NC(=O)c3ccccc3CN3C(=O)c4ccccc4C3=O)cc2)cc(OC)c1OC` gave an IC50 of 2.32 µM (Tubulin beta-5 chain (TUBB, Homo sapiens, UniProt P07437); tubulin polymerisation, inhibitor, ELISA).
The IC50 of `COc1c(C(=O)/C=C(\O)c2ccccc2)ccc2occc12` is reported as greater than 100 µM (CDK9 with cyclin T1; enzyme activity, inhibitor, ADP detection).
`CC(C)=CCC/C(C)=C/Cc1ccc[n+](CC(P(=O)([O-])O)P(=O)(O)O)c1` (stereo not drawn) has an IC50 of 10 µM (Geranylgeranyl pyrophosphate synthase (GGPS1, Homo sapiens, UniProt O95749); enzyme activity, inhibitor).
`CC(C)(C)n1nc(-c2cnc3cc(OC4CC4)ccc3c2)c(C(N)=O)c1N` gave an IC50 of greater than 10 µM (RAC-alpha serine/threonine-protein kinase (AKT1, Homo sapiens, UniProt P31749); cell-free assay).
`CCN1CCN(Cc2ccc(NC(=O)c3ccc(C)c(NC(=O)c4cncc(I)c4)c3)cc2C(F)(F)F)CC1` has an IC50 of 0.578 µM (Ephrin type-A receptor 2 (EPHA2, Homo sapiens, UniProt P29317); enzyme activity, inhibitor, ADP detection).
With `CC/C(=N\NC(=O)C(C)Nc1ccccc1)c1ccc(O)c(C)c1O` (stereo not drawn) the IC50 was 0.0117 µM (Serine/threonine-protein kinase Sgk2 (SGK2, Homo sapiens, UniProt Q9HBY8); enzyme activity, inhibitor).
With `Cc1noc(C)c1CN(C(=O)CCc1nc(Cc2ccccc2)no1)c1ccccc1` the IC50 was 200 µM (CXCR4; β-arrestin recruitment).
The IC50 of `Cc1ccc(S(=O)(=O)Nc2ccc(-c3nc4cc(NS(=O)(=O)c5ccc(C)cc5)ccc4o3)cc2)cc1` is reported as greater than 62.5 µM (MDH2; enzyme activity, inhibitor).
The IC50 of `OCc1cc(C(O)CNCCCCCCOCCCCc2ccccc2)ccc1O` (stereo not drawn) is reported as 38.3 µM (CXCR4; calcium signal, antagonist).
The IC50 of `Cc1ccc(C(=O)Nc2ccc(Oc3cc4cnn(C)c4cc3-c3cn[nH]c3)c(F)c2)c(=O)n1-c1ccc(F)cc1` is reported as 0.01 µM (MERTK; cell growth or viability, ATP luminescence).
`CCN(CC)CCOCCN(Cc1ccccc1)Cc1nc(Cc2ccccc2)no1` has an IC50 of 398 µM (CXCR4; β-arrestin recruitment).
The IC50 of `CC(=O)c1ccc(N=Nc2c(C(=O)O)cc(O)c(O)c2O)cc1` is reported as 7.15 µM (PLA2G5; enzyme activity, inhibitor, Ellman).
`O=c1cc(-c2ccccc2)oc2ccc3ccccc3c12` gave an IC50 of greater than 10 µM (CDK9 with cyclin T1; enzyme activity, inhibitor, ADP detection).
With `COc1ccc(S(=O)(=O)Nc2ccc3oc(-c4ccc(NC(=O)c5ccc(Cl)s5)cc4)nc3c2)cc1` the IC50 was greater than 62.5 µM (MDH2; enzyme activity, inhibitor).
With `[Na+].[Na+].[Na+].[O]=[V]([O-])([O-])[O-]` the IC50 was 4.4 µM (Tyrosine-protein phosphatase non-receptor type 6 (PTPN6, Homo sapiens, UniProt P29350); enzyme activity, inhibitor, absorbance).
The IC50 of `O=C(O)/C=C/c1ccc(O)cc1` is reported as 55.1 µM (PLA2G5; enzyme activity, inhibitor, Ellman).
`NC(=O)c1ccc[n+]([C@@H]2O[C@H](COP(=O)([O-])OP(=O)(O)OC[C@H]3O[C@@H](n4cnc5c(N)ncnc54)[C@H](O)[C@@H]3O)[C@@H](O)[C@H]2O)c1` has an IC50 of 395 µM (Poly [ADP-ribose] polymerase tankyrase-1 (TNKS, Homo sapiens, UniProt O95271); enzyme activity, inhibitor).
`CCn1c(COC(=O)c2ccccc2NC(=O)c2ccco2)nc2cc(S(=O)(=O)N(C)C)ccc21` has an IC50 of 63 µM (CXCR4; β-arrestin recruitment, antagonist).
`CC(=O)c1cccc(/N=N/c2cc(/C=C/C(=O)O)ccc2O)c1` gave an IC50 of 43.9 µM (PLA2G5; enzyme activity, inhibitor, Ellman).
`CNC(=O)c1cc2c(Oc3ccc(NC(=O)C4(C(=O)Nc5ccc(F)cc5)CC4)cc3)ccnc2cc1OC` has an IC50 of 0.003 µM (MERTK; enzyme activity, inhibitor, TR-FRET).
For `COc1ccc(S(=O)(=O)Nc2ccc3oc(-c4ccc(NC(=O)c5cccc(C)c5[N+](=O)[O-])cc4)nc3c2)cc1`, the IC50 was greater than 62.5 µM (MDH2; enzyme activity, inhibitor).
`CCN(CC)CCOc1ccc2c(c1)C(=O)c1cc(OCCN(CC)CC)ccc1-2` gave an IC50 of 0.0646 µM (Acetylcholinesterase (ACHE, Homo sapiens, UniProt P22303); enzyme activity, inhibitor).
With `CC(C)(C)n1nc(-c2ccc3nc(OC4CC4)ccc3c2)c(C(N)=O)c1N` the IC50 was greater than 10 µM (Calcium/calmodulin-dependent protein kinase kinase 2 (CAMKK2, Homo sapiens, UniProt Q96RR4); cell-free assay).
`O=S(=O)(Nc1ccc(-c2nc3cc(NS(=O)(=O)c4ccccc4Cl)ccc3o2)cc1)c1ccccc1Cl` gave an IC50 of greater than 62.5 µM (MDH2; enzyme activity, inhibitor).
For `CS(=O)(=O)c1ncc(N(Cc2ccccc2)Cc2ccco2)c(C(=O)Nc2ccccc2Cl)n1`, the IC50 was 40 µM (CXCR4; β-arrestin recruitment, antagonist).
`O=S(=O)(Nc1ccc(-c2nc3cc(NS(=O)(=O)c4ccc(Br)cc4)ccc3o2)cc1)c1ccc(Br)cc1` gave an IC50 of greater than 62.5 µM (MDH2; enzyme activity, inhibitor).
`CC(C)NCCCC[C@H](NC(=O)[C@H]1CCC(=O)N[C@@H](Cc2ccccc2)C(=O)N[C@@H](Cc2ccc(O)cc2)C(=O)N[C@@H](CCCCNC(C)C)C(=O)N[C@H](CCCNC(=N)N)C(=O)N[C@@H](Cc2ccc3ccccc3c2)C(=O)NCC(=O)N1)C(N)=O` has an IC50 of 0.0248 µM (CXCR4; ligand displacement, radioligand).
For `COc1ccc(S(=O)(=O)Nc2ccc(-c3nc4cc(NS(=O)(=O)c5ccc(OC)cc5)ccc4o3)cc2)cc1`, the IC50 was greater than 62.5 µM (MDH2; enzyme activity, inhibitor).
`CCn1ncc2c1-c1cnc(N)c(c1)O[C@H](C)c1cc(F)ccc1-c1nn(C)nc1C2` gave an IC50 of 0.19 µM (NTRK3; enzyme activity, inhibitor).
`Cc1cnc(-c2ccc(-c3ccc(NC(=O)Nc4c(F)cc(F)cc4F)cc3F)c3c2C(=O)NC3)[nH]1` has an IC50 of 0.0004 µM (SRC; enzyme activity, inhibitor).
The IC50 of `O=C(O)/C=C\C(=O)Nc1ccc(S(=O)(=O)Nc2ncccn2)cc1` is reported as 54.6 µM (Dipeptidyl peptidase 4 (DPP4, Homo sapiens, UniProt P27487); enzyme activity, inhibitor, fluorescence).
`COc1ccc(S(=O)(=O)Nc2ccc3oc(-c4ccc(NC(=O)C5CCN(C(C)=O)CC5)cc4)nc3c2)cc1` has an IC50 of greater than 62.5 µM (MDH2; enzyme activity, inhibitor).
The IC50 of `COc1ccc2c(Oc3ccc4c(C(=O)Nc5ccccc5N)cccc4c3)ccnc2c1` is reported as greater than 0.5 µM (SRC; enzyme activity, inhibitor).
